Reference: ChEMBL document CHEMBL5230174, “Synthesis and properties of the kojic acid dimer and its potential for the treatment of Alzheimer's disease” (RSC Med Chem, 2023)
Calls of active or inactive are those of the source. The rule behind the calls is not given here.

Tests used:
[1] = Antioxidant activity assessed as ABTS radical scavenging activity at 50 uM incubated for 6 mins under dark condition by UV-Vis spectrophotometry; format: functional
Outline: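 ABTS radical cation is generated from 7 mM ABTS and 4.96 mM potassium persulfate, kept dark at room temperature for 16 h, and diluted to A734 0.70 ± 0.02. Samples are serially diluted in DMSO and mixed with working solution, then shaken 6 min at room temperature in the dark before reading A734. Scavenging rate (%) comes from triplicate wells; VC and KA are controls.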

[2] = Antioxidant activity assessed as DPPH radical scavenging activity at 100 uM incubated for 30 mins under dark condition by UV-Vis spectrophotometry; format: functional
Outline: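 Compound dilutions made in DMSO. 100 μM DPPH in ethanol mixed 9:1 with sample, shaken 30 min in dark at room temperature; absorbance read at 517 nm on plate reader. Scavenging rate calculated from absorbance; triplicate wells, three parallel measurements, three independent experiments.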

[3] = Antioxidant activity assessed as ABTS radical scavenging activity at 100 uM incubated for 6 mins under dark condition by UV-Vis spectrophotometry; format: functional
Outline: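 Compound dilutions made in DMSO. ABTS (7 mM in water) reacted with 4.96 mM potassium persulfate, 16 h dark at room temperature; working solution adjusted to A734 0.70 ± 0.02. Working solution mixed with sample 9:1, shaken 6 min at room temperature in dark; A734 read on plate reader. Scavenging rate from absorbance; triplicate wells, three independent experiments.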

[4] = Antioxidant activity assessed as DPPH radical scavenging activity at 100 uM incubated for 30 mins under dark condition by UV-Vis spectrophotometry relative to kojic acid; format: functional
Outline: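 Samples serially diluted in DMSO, tested at 400–6.25 μM. Mixed with 100 μM DPPH in ethanol at 9:1 reagent:sample and shaken 30 min in the dark at room temperature. Absorbance read at 517 nm. Scavenging rate (%) is the mean of three independent experiments, each run in triplicate wells.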

[5] = Antioxidant activity assessed as ABTS radical scavenging activity at 100 uM incubated for 6 mins under dark condition by UV-Vis spectrophotometry relative to kojic acid; format: functional
Outline: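 Samples serially diluted in DMSO, tested at 400–6.25 μM. ABTS (7 mM, water) reacted with 4.96 mM potassium persulfate for 16 h in the dark at room temperature, then diluted to A734 of 0.70 ± 0.02. Working solution mixed 9:1 with sample and shaken 6 min in the dark at room temperature. Absorbance read at 734 nm; scavenging rate (%) is the mean of three independent experiments.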

[6] = Cytotoxicity against mouse BV-2 cells assessed as reduction in cell viability incubated for 24 hrs by MTT assay; format: toxicity, cell-based
Outline: (§1)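 Cells grown with 10% FBS plus penicillin/streptomycin at 37 °C, 5% CO2 (SH-SY5Y in DMEM/F12; BV-2, HT-22, H9c2 in DMEM; L02 in RPMI 1640). Seeded 1 × 10^4 per well, 24 h, then compound in medium 24 h. MTT (5 mg/mL stock) added 4 h at 37 °C; formazan dissolved in DMSO, A490 read.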

[7] = Cytotoxicity against human SH-SY5Y cells assessed as reduction in cell viability incubated for 24 hrs by MTT assay; format: toxicity, cell-based; outline: as §1
[8] = Cytotoxicity against mouse HT-22 cells assessed as reduction in cell viability incubated for 24 hrs by MTT assay; format: toxicity, cell-based; outline: as §1
[9] = Cytotoxicity against rat H9c2 cells assessed as reduction in cell viability incubated for 24 hrs by MTT assay; format: toxicity, cell-based; outline: as §1
[10] = Cytotoxicity against human L02 cells assessed as reduction in cell viability incubated for 24 hrs by MTT assay; format: toxicity, cell-based; outline: as §1
[11] = target: Amyloid-beta precursor protein (Homo sapiens) (UniProt P05067); assay: Inhibition of HFIP-pretreated human amyloid beta (1 to 42) aggregation at 50 uM incubated for 24 hrs under dark condition by Thioflavin T dye based fluorometric analysis
Outline: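 HFIP-pretreated human Aβ1–42 dissolved at 1000 μM in 1% NH4OH, sonicated 1 h cold, stored −20 °C, diluted in PBS pH 7.4. Aβ (25 μM final) incubated with compound (50 μM final) or PBS 24 h at 37 °C in dark. Aliquot mixed with 5 μM ThT in Gly-NaOH pH 8.5, shaken 5 min; fluorescence ex 450/em 490 nm. Inhibition = 1 − Fs/F0, background ThT subtracted; three independent experiments.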

[12] = system: SH-SY5Y; assay: Neuroprotective activity against H2O2-induced oxidative damage in human SH-SY5Y cells assessed as increase in cell viability at 500 uM pretreated for 24 hrs followed by H2O2 challenge for 2 hrs by MTT assay; format: functional, cell-based; conditions: time 26.0 hrs
Outline: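 SH-SY5Y cells are seeded at 1 × 10^4/well in DMEM/F12 with 10% FBS and grown 24 h. They are pretreated with compound for 24 h, then given 200 μM H2O2 for 2 h. MTT (5 mg/mL stock) is added for 4 h, formazan dissolved in DMSO, and A490 read. Viability is given as % of untreated control, mean ± SEM (n = 3).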

[13] = system: H9c2; assay: Neuroprotective activity against H2O2-induced oxidative damage in rat H9c2 cells assessed as increase in cell viability at 125 to 500 uM pretreated for 24 hrs followed by H2O2 challenge for 2 hrs by MTT assay; format: functional, cell-based; conditions: dose 125-500 µM, time 26.0 hrs
[14] = system: BV-2; assay: Antioxidant activity in mouse BV-2 cells assessed as reduction in H2O2-induced intracellular ROS accumulation at 125 to 500 uM pretreated for 24 hrs followed by H2O2 challenge for 12 hrs by DCFH-DA staining based inverted fluorescence microscopy; format: functional, cell-based; conditions: dose 125-500 µM, time 36.0 hrs
Outline: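 BV-2 cells (2 × 10^5/well) are pretreated with compound for 24 h, then given 1000 μM H2O2 for 12 h. They are loaded with 10 μM DCFH-DA in serum-free medium for 30 min at 37 °C and washed three times with PBS.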

[15] = system: H9c2; assay: Antioxidant activity in rat H9c2 cells assessed as reduction in H2O2-induced intracellular ROS accumulation at 125 to 500 uM pretreated for 24 hrs followed by H2O2 challenge for 4 hrs by DCFH-DA staining based inverted fluorescence microscopy; format: functional, cell-based; conditions: dose 125-500 µM, time 28.0 hrs
[16] = system: BV-2; assay: Antioxidant activity in mouse BV-2 cells assessed as reduction in H2O2-induced intracellular ROS accumulation by measuring intracellular ROS level at 500 uM pretreated for 24 hrs followed by H2O2 challenge for 12 hrs by DCFH-DA staining based flow cytometry (reference value: 40.7%); format: functional; set-up: scale not given: the % may be the effect or the level left; conditions: time 36 hrs
[17] = system: BV-2; assay: Antioxidant activity in mouse BV-2 cells assessed as reduction in H2O2-induced intracellular ROS accumulation by measuring intracellular ROS level at 250 uM pretreated for 24 hrs followed by H2O2 challenge for 12 hrs by DCFH-DA staining based flow cytometry (reference value: 40.7%); format: functional; set-up: scale not given: the % may be the effect or the level left; conditions: time 36 hrs
[18] = system: BV-2; assay: Antioxidant activity in mouse BV-2 cells assessed as reduction in H2O2-induced intracellular ROS accumulation by measuring intracellular ROS level at 125 uM pretreated for 24 hrs followed by H2O2 challenge for 12 hrs by DCFH-DA staining based flow cytometry (reference value: 40.7%); format: functional; set-up: scale not given: the % may be the effect or the level left; conditions: time 36 hrs
[19] = Induction of intracellular ROS accumulation in mouse BV-2 cells at 500 uM treated for 24 hrs by DCFH-DA staining based flow cytometry (reference value: 7.15%); format: toxicity, cell-based; conditions: bv-2, 24 h
[20] = system: H9c2; assay: Antioxidant activity in rat H9c2 cells assessed as reduction in H2O2-induced intracellular ROS accumulation at 125 to 500 uM pretreated for 24 hrs followed by H2O2 challenge for 4 hrs by DCFH-DA staining based flow cytometry; format: functional, cell-based; conditions: dose 125-500 µM, time 28.0 hrs
[21] = system: BV-2; assay: Antioxidant activity in mouse BV-2 cells assessed as reduction in H2O2-induced ROS burst by measuring increase in SOD activity at 125 to 500 uM treated with compound prior to H2O2 challenge; format: functional, cell-based; conditions: dose 125-500 µM
[22] = Metal chelating activity assessed as compound-Fe3+ complex formation by measuring optical responses at 100 uM in presence of FeCl3 by UV-Vis spectroscopy
Outline: (§2)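 Compound held at 100 μM in HEPES buffer (pH 7.4). The metal salt (CuSO4, ZnCl2, FeCl2, FeCl3·7H2O, AlCl3, Mn(CH3COO)2, MgSO4, NaCl, KCl or CaCl2) was added at one equivalent, and the UV-vis absorption spectrum was recorded from 200 to 800 nm.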

[23] = system: H9c2; assay: Antioxidant activity in rat H9c2 cells assessed as reduction in H2O2-induced ROS burst by measuring increase in SOD activity at 125 to 500 uM treated with compound prior to H2O2 challenge; format: functional, cell-based; conditions: dose 125-500 µM
[24] = Metal chelating activity assessed as compound-Cu2+ complex formation by measuring optical responses at 100 uM in presence of CuSO4 by UV-Vis spectroscopy; outline: as §2
[25] = Metal chelating activity assessed as compound-Zn2+ complex formation by measuring optical responses at 100 uM in presence of ZnCl2 by UV-Vis spectroscopy; outline: as §2
[26] = Metal chelating activity assessed as compound-Fe2+ complex formation by measuring optical responses at 100 uM in presence of FeCl2 by UV-Vis spectroscopy; outline: as §2
[27] = Metal chelating activity assessed as compound-Al3+ complex formation by measuring optical responses at 100 uM in presence of AlCl3 by UV-Vis spectroscopy; outline: as §2
[28] = Metal chelating activity assessed as compound-Na+ complex formation by measuring optical responses at 100 uM in presence of NaCl by UV-Vis spectroscopy; outline: as §2
[29] = Metal chelating activity assessed as compound-K+ complex formation by measuring optical responses at 100 uM in presence of KCl by UV-Vis spectroscopy; outline: as §2
[30] = Metal chelating activity assessed as compound-Mg2+ complex formation by measuring optical responses at 100 uM in presence of MgSO4 by UV-Vis spectroscopy; outline: as §2
[31] = Metal chelating activity assessed as compound-Ca2+ complex formation by measuring optical responses at 100 uM in presence of CaCl2 by UV-Vis spectroscopy; outline: as §2
[32] = Metal chelating activity assessed as compound-Mn2+ complex formation by measuring optical responses at 100 uM in presence of Mn(CH3COO)2 by UV-Vis spectroscopy; outline: as §2
[33] = Metal chelating activity assessed as compound-Cu2+ complex formation by measuring increase in absorption band intensity at 475 nm at 100 uM in presence of CuSO4 by UV-Vis spectroscopy
Outline: (§3)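 Compound held at 100 μM in HEPES buffer (pH 7.4) and titrated with Cu2+ at 12.5–200 μM (nine levels). UV-vis spectra were followed at 370 and 475 nm. Stoichiometry was taken from a plot of absorbance at 475 nm against the Cu2+:compound ratio.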

[34] = Metal chelating activity assessed as compound-Cu2+ complex formation by measuring decrease in absorption band intensity at 370 nm at 100 uM in presence of CuSO4 by UV-Vis spectroscopy; outline: as §3
[35] = Metal chelating activity assessed as compound-Cu2+ complex formation at stoichiometric ratio of 1:1 at 100 uM in presence of CuSO4 by UV-Vis spectroscopy; outline: as §3
[36] = Metal chelating activity assessed as compound-Fe2+ complex formation at stoichiometric ratio of 1:1 at 100 uM in presence of FeCl2 by UV-Vis spectroscopy

Amyloid-beta precursor protein (Homo sapiens), sequence (P05067 whole entry): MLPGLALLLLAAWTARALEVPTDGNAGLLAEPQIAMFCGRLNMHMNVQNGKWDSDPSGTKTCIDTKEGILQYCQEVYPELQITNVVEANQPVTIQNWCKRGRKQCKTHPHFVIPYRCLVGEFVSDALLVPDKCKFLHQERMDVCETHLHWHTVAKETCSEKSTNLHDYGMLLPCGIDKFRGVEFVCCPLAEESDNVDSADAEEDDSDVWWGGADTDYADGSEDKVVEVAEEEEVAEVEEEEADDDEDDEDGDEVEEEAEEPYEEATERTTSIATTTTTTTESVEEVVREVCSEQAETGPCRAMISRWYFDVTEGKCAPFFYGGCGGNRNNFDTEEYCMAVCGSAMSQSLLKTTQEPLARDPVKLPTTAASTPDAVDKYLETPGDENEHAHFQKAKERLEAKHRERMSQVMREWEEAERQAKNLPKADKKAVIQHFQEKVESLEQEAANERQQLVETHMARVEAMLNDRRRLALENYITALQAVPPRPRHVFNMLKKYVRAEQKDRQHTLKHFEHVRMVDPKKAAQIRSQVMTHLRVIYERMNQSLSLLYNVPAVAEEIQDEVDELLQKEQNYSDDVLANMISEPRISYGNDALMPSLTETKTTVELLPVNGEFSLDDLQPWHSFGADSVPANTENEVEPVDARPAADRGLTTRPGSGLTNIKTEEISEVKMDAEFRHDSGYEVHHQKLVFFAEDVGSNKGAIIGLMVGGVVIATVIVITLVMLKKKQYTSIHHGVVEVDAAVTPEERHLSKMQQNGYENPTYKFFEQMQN

O=C1O[C@H]([C@@H](O)CO)C(O)=C1O
Activity [1]: 39.7%

O=c1cc(CO)oc(-c2oc(CO)cc(=O)c2O)c1O
Activity [2]: 50.3% | Activity [3]: 79.4% | fold change (FC) [4]: 2 | fold change (FC) [5]: 2 | Activity [1]: 56% | IC50 at 24 h [6]: > 500 µM | IC50 at 24 h [7]: > 500 µM | IC50 at 24 h [8]: > 500 µM | IC50 at 24 h [9]: > 500 µM | IC50 at 24 h [10]: > 500 µM | inhibition [11]: 17% | Activity [12]: Active | Activity [13]: Active | Activity [14]: Active | Activity [15]: Active | Activity [16]: 21.6% | Activity [17]: 24.8% | Activity [18]: 29.4% | Activity [19]: 14% | Activity [20]: Active | Activity [21]: Dose-Dependent Effect | Activity [22]: Active | Activity [23]: Active | Activity [24]: Active | Activity [25]: Active | Activity [26]: Active | Activity [27]: Active | Activity [28]: inactive | Activity [29]: inactive | Activity [30]: inactive | Activity [31]: inactive | Activity [32]: inactive | Activity [33]: Active | Activity [34]: Active | Activity [35]: Active | Activity [36]: Active

O=c1cc(CO)occ1O [KOJIC ACID]
Activity [2]: 17.8% | Activity [3]: 46.8% | IC50 at 24 h [6]: > 500 µM | IC50 at 24 h [7]: > 500 µM | IC50 at 24 h [8]: > 500 µM | IC50 at 24 h [9]: > 500 µM | IC50 at 24 h [10]: > 500 µM | inhibition [11]: 14.6%
